Data: ChEMBL document CHEMBL1132918, “Synthesis and evaluation of tryprostatin B and demethoxyfumitremorgin C analogues” (J Med Chem, 2000)

Columns and labels:
3Y1 cell line = test: Cytotoxicity in 3Y1 cells.; type: functional, Rattus norvegicus; set-up: unit not given here
Method in brief: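 Rat normal fibroblast 3Y1 cells grown in Dulbecco's modified MEM with 10% fetal calf serum, 5% CO2, humidified. Exponentially growing cells exposed to compounds for 24 h. Relative cell number = cell number at 24 h per initial cell number at 0 h × 100; DNA content distribution read by laser scanning cytometry.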

Renal cell = test: Inhibitory activity against renal cell line; type: functional, cell-based; conditions: for IC50: Homo sapiens, Renal cell; for Log IC50: renal cell
[1] = system: non-small-cell lung cancer cell lines (Homo sapiens); test: Inhibitory activity against non-small-cell lung cancer cell lines; conditions: for IC50: Homo sapiens
[2] = system: NCI-60 human tumor cell line panel (Homo sapiens); test: Cytostatic effect in NCI-60 human tumor cell lines.; set-up: unit not given here
Prostate cell = test: Inhibitory activity against prostate cell line; type: functional, cell-based; conditions: for IC50: Homo sapiens, Prostate cell
CNS cell = test: Inhibitory activity against CNS cell line; type: functional, cell-based; conditions: for IC50: Homo sapiens, CNS cell; for Log IC50: cns cell
[3] = system: Panel leukemia (Carcinoma cell lines); test: Inhibitory activity against leukemia cell line; type: functional, cell-based; conditions: for IC50: Homo sapiens, Panel leukemia (Carcinoma cell lines); for Log IC50: panel leukemia (carcinoma cell lines)
Melanoma cell = test: Inhibitory activity against melanoma cell line; type: functional, cell-based; conditions: for IC50: Homo sapiens, Melanoma cell; for Log IC50: melanoma cell
[4] = system: NCI-60 human tumor cell line panel (Homo sapiens); test: Mean concentration causing inhibition of cell growth in the NCI-60 human tumor cell line panel.
Colon cell = test: Inhibitory activity against Colon cell line; type: functional, cell-based; conditions: for IC50: Homo sapiens, Colon cell; for Log IC50: colon cell
Ovarian carcinoma cell = test: Inhibitory activity against ovarian cell line; type: functional, cell-based; conditions: for IC50: Homo sapiens, Ovarian carcinoma cell
Breast carcinoma cell = test: Inhibitory activity against breast cell line; type: functional, cell-based; conditions: for IC50: Homo sapiens, Breast carcinoma cell; for Log IC50: breast carcinoma cell
[5] = system: NCI-60 human tumor cell line panel (Homo sapiens); test: Mean averaged concentration for total growth inhibition, which signifies cytostatic effect

Row | SMILES | LC50 (3Y1 cell line) | IC50 (Renal cell) [µM] | IC50 [1] [µM] | TGI [2] | IC50 (Prostate cell) [µM] | IC50 (CNS cell) [µM] | IC50 [3] [µM] | IC50 (Melanoma cell) [µM] | GI50 ([4]; Homo sapiens, NCI-60 panel) [µM] | IC50 (Colon cell) [µM] | IC50 (Ovarian carcinoma cell) [µM] | IC50 (Breast carcinoma cell) [µM] | further results
1 | CC(C)=CCN1C(=O)[C@@H]2CCCN2C(=O)[C@@H]1Cc1c[nH]c2ccccc12 (stereo in doubt) | >-4 | > 100 | 97.7 | -4.01 | > 100 | > 100 | 61.7 | > 100 | 85.1 | 95.5 | > 100 | 89.1 | 
2 | COc1cc([C@@H]2c3[nH]c4ccccc4c3C[C@H]3C(=O)N4CCC[C@H]4C(=O)N23)cc(OC)c1O | >-4 | > 100 | > 100 | >-4 | > 100 | > 100 | > 100 | > 100 | > 100 | > 100 | > 100 | > 100 | 
3 | COc1cc(CN2C(=O)[C@@H]3CCCN3C(=O)[C@@H]2Cc2c[nH]c3ccccc23)cc(OC)c1O | >-4 | > 100 | 87.1 |  | > 100 | > 100 | 64.6 | 95.5 | 91.2 | 87.1 | > 100 | 95.5 | TGI [5]: >-4
4 | COc1cc(CN2C(=O)[C@@H]3CCCN3C(=O)[C@@H]2Cc2c[nH]c3ccccc23)cc(OC)c1OC | -4.01 | 30.2 | 42.7 | -4.04 | 57.5 | 27.5 | 13.2 | 28.8 | 30.9 | 30.2 | 40.7 | 33.9 | 
5 | COc1cc([C@H]2c3[nH]c4ccccc4c3C[C@H]3C(=O)NCC(=O)N23)cc(OC)c1OC (relative stereo) | >-4 | 95.5 | > 100 | >-4 | > 100 | > 100 | 72.4 | > 100 | 95.5 | > 100 | > 100 | 93.3 | 
6 | COc1cc([C@H]2c3[nH]c4ccccc4c3C[C@H]3C(=O)NCC(=O)N23)cc(OC)c1O (relative stereo) | >-4 | > 100 | > 100 | >-4 | > 100 | > 100 | > 100 | > 100 | > 100 | > 100 | > 100 | > 100 | 
7 | O=C1[C@@H]2Cc3c([nH]c4ccccc34)[C@H](c3ccccc3)N2C(=O)[C@@H]2CCCN12 | >-4 | 42.7 | 63.1 | >-4 | 85.1 | > 100 | 13.8 | 51.3 | 47.9 | 41.7 | 57.5 | 36.3 | 
8 | CC(C)=C[C@H]1c2[nH]c3ccccc3c2C[C@H]2C(=O)N3CCC[C@H]3C(=O)N21 (stereo in doubt; 3) [DEMETHOXYFUMITREMORGIN C] | >-4 |  | 52.5 | -4.02 | 50.1 |  | 34.7 |  |  | 53.7 | 70.8 |  | Log IC50 (Renal cell): -4.61; Log IC50 (CNS cell): -4.36; Log IC50 (Melanoma cell): -4.32; GI50 [4]: 43.7 µM; Log IC50 (Breast carcinoma cell): -4.43
9 | COc1cc([C@H]2c3[nH]c4ccccc4c3C[C@H]3C(=O)N4CCC[C@H]4C(=O)N23)cc(OC)c1O | >-4 | 44.7 | 40.7 | >-4.03 | 66.1 | 33.1 | 100 | 55 | 53.7 | 89.1 | 39.8 | 46.8 | 
10 | O=C1[C@@H]2Cc3c([nH]c4ccccc34)[C@@H](c3ccccc3)N2C(=O)[C@@H]2CCCN12 | >-4 | 50.1 | 52.5 | >-4 | 63.1 | 61.7 | 40.7 | 50.1 | 51.3 | 45.7 | 56.2 | 49 | 
11 | CC(C)C[C@H]1c2[nH]c3ccccc3c2C[C@H]2C(=O)N3CCC[C@H]3C(=O)N21 | >-4 | 74.1 | 77.6 |  | 83.2 | 83.2 | 36.3 | 87.1 | 70.8 | 67.6 | 79.4 | 63.1 | 
12 | O=C1[C@@H]2CCCN2C(=O)[C@H](Cc2c[nH]c3ccccc23)N1C/C=C/c1ccccc1 | -4.01 | 35.5 | 32.4 | -4.07 | 39.8 | 37.2 | 22.9 | 43.7 | 31.6 | 35.5 | 44.7 | 27.5 | 
13 | COc1cc([C@@H]2c3[nH]c4ccccc4c3C[C@H]3C(=O)N4CCC[C@H]4C(=O)N23)cc(OC)c1OC | >-4 | 77.6 | 69.2 | -4.01 | 72.4 | 74.1 | 32.4 | 87.1 | 66.1 | 74.1 | 77.6 | 46.8 | 
14 | CC(C)C[C@@H]1c2[nH]c3ccccc3c2C[C@H]2C(=O)N3CCC[C@H]3C(=O)N12 | >-4 | 97.7 | 93.3 | >-4 | > 100 | 85.1 | 77.6 | > 100 | 93.3 | > 100 | > 100 | 87.1 | 
15 | COc1cc([C@H]2c3[nH]c4ccccc4c3C[C@H]3C(=O)N4CCC[C@H]4C(=O)N23)cc(OC)c1OC | >-4 | 95.5 | 70.8 | >-4 | 91.2 | 95.5 | 64.6 | 93.3 | 87.1 | 93.3 | 72.4 | 97.7 | 
16 | CC(C)=CCN1C(=O)[C@@H]2CCCN2C(=O)[C@@H]1Cc1c[nH]c2ccccc12 (stereo in doubt; 5a) |  |  |  | >-4 |  |  |  |  |  |  |  |  | Log IC50 [1]: > -4; Log IC50 [3]: > -4; GI50 [4]: > 100 µM; Log IC50 (Colon cell): > -4; Log IC50 (Breast carcinoma cell): > -4
17 | CC(C)=C[C@H]1c2[nH]c3ccccc3c2C[C@H]2C(=O)N3CCC[C@H]3C(=O)N21 (stereo in doubt) [DEMETHOXYFUMITREMORGIN C] |  |  |  |  |  |  |  |  |  |  |  |  | Log IC50 (Renal cell): > -4; Log IC50 [1]: -4.03; Log IC50 (Prostate cell; prostate cell): > -4; Log IC50 (CNS cell): -4; Log IC50 [3]: -4.16; Log IC50 (Melanoma cell): > -4; GI50 [4]: 95.5 µM; Log IC50 (Colon cell): -4.02; Log IC50 (Ovarian carcinoma cell; ovarian carcinoma cell): > -4; Log IC50 (Breast carcinoma cell): > -4
18 | COc1cc([C@@H]2c3[nH]c4ccccc4c3C[C@H]3C(=O)NCC(=O)N23)cc(OC)c1O (relative stereo) | >-4 | 55 | 56.2 | -4.01 | 70.8 | 38 | 38 | 45.7 | 50.1 | 46.8 | 66.1 | 49 | 
19 | O=C1[C@H](Cc2c[nH]c3ccccc23)N(Cc2ccccc2)C(=O)[C@@H]2CCCN12 | >-4 | > 100 | > 100 | >-4 | > 100 | > 100 | 85.1 | > 100 | 97.7 | > 100 | > 100 | > 100 | 
20 | COc1cc([C@@H]2c3[nH]c4ccccc4c3C[C@H]3C(=O)NCC(=O)N23)cc(OC)c1OC (relative stereo) | -4.04 | 13.8 | 7.59 | -4.26 | 5.5 | 3.72 | 2.29 | 6.76 | 5.89 | 4.37 | 5.89 | 6.31 | 
